# Test results from ChEMBL document CHEMBL1123516, “Substituted 1,3,4-thiadiazoles with anticonvulsant activity. 1. Hydrazines” (J Med Chem, 1986).
# Key:
# [1] = test system: Mus musculus; test: Anticonvulsant activity tested by maximal electroshock test (MES) in mouse after 1 hr of administration; assay type: functional
# Method in brief: (§1)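 Male BKW mice (LACA origin), 18-22 g, dosed ip or po with compound dissolved or suspended in 2% Tween 80 in distilled water. Readout was block of hind limb tonic seizure. ED50 was derived by probit analysis using the computerized Bliss method.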
# [2] = test system: Mus musculus; test: Anticonvulsant activity tested by maximal metrazole seizure (MMS) test in mouse after 1 hr of administration; assay type: functional
# Method in brief: (§2)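 Male BKW mice, 18-22 g, dosed orally with compound in 2% Tween 80/water. Metrazol 120 mg/kg ip was given 1 h after dosing. ED50 for block of hind limb tonic seizure was derived by Bliss probit analysis.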
# [3] = Neurotoxicity by a rotarod test in mouse after 1 hr of administration; assay type: toxicity, organism-based; details: in vivo
# Method in brief: (§3)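 Male BKW mice, 18-22 g, were pre-trained on a rotorod turning at 16 rpm (3 cm drum). They were dosed ip or po in 2% Tween 80/water and tested at timed intervals. TD50, the dose at which 50% fell off the rod, was derived by probit analysis.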
# [4] = test system: Rattus norvegicus; test: Maximum percent fall in mean arterial blood pressure was evaluated by injecting 100 mg/kg perorally in DOCA hypertensive rats; assay type: functional; details: route oral
# [5] = Neurotoxicity by performing a rotarod in mouse after 1 hr of administration; assay type: toxicity, organism-based; details: in vivo; method in brief: as §3
# [6] = test system: Mus musculus; test: Inhibition of hind limb tonus was tested at time of peak effect by maximal electroshock test (MES) in mouse on intraperitoneal administration of compound; assay type: functional; details: Hindlimb, ip; method in brief: as §1
# [7] = test system: Mus musculus; test: Inhibition of hind limb tonus was tested at time of peak effect by maximal metrazole seizure (MMS) test administered intraperitoneally in mouse; assay type: organism-based; details: Hindlimb, ip
# Method in brief: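 Male BKW mice (18-22 g) received compound intraperitoneally in 2% aqueous Tween 80 and were challenged with metrazol 120 mg/kg ip at the time of peak effect. ED50 for block of hind limb tonic seizure in 50% of mice was obtained by probit analysis.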
# [8] = test system: Mus musculus; test: Inhibition of hind limb tonus was tested by performing a maximal metrazole seizure (MMS) test in mouse after 1 hr of peroral administration of compound; details: Hindlimb, po
# [9] = test system: Rattus norvegicus; test: Inhibition of hind limb tonus was tested by maximal electroshock test (MES) in rat 1 hr after peroral dosing; assay type: functional; details: Hindlimb, po
# [10] = test system: Rattus norvegicus; test: Inhibition of hind limb tonus was tested by maximal electroshock test (MES) in rat after 4 hr of peroral administration; assay type: functional; details: Hindlimb, po
# [11] = test system: Rattus norvegicus; test: Inhibition of hind limb tonus was tested by maximal metrazole seizure test after 1 hr of peroral administration in rats; assay type: functional; details: Hindlimb, po
# Method in brief: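 Rats were dosed orally, then given metrazol (leptazol) 80 mg/kg iv 1 h later, following the Desmedt method. The endpoint was hind limb tonic seizure, with ED50 by probit analysis.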
# [12] = test system: Rattus norvegicus; test: Inhibition of hind limb tonus was tested by maximal metrazole seizure test after 4 hr of peroral administration in rats; assay type: functional; details: Hindlimb, po
# Method in brief: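 Rats received the anticonvulsant orally, then metrazol (leptazol) 80 mg/kg iv, following Desmedt et al. The endpoint was block of the hind limb tonic seizure. ED50 was the dose protecting 50% of animals, by probit analysis (Bliss computerized method), with limits.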
# [13] = test system: Rattus norvegicus; test: Inhibition of hind limb tonus was tested at time of peak effect by maximal electroshock test (MES) on intraperitoneal administration of compound in rats; assay type: functional; details: Hindlimb, ip
# [14] = Protective index (rat) was from the ratio of plasma concentration at which side effects occur by plasma concentration at which anticonvulsant activity occur.; assay type: functional
# Method in brief: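 Rat plasma drug concentration at rotorod impairment was divided by the plasma concentration at MES anticonvulsant activity. Both were measured by HPLC-UV in plasma from dosed rats.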
# [15] = test system: Mus musculus; test: Inhibition of hind limb tonus was tested by maximal electroshock test (MES) in mouse after 1 hr of peroral administration of compound; assay type: functional; details: Hindlimb, po; method in brief: as §1
# [16] = Neurotoxicity by performing a rotarod test in mouse after 1 hr of administration; assay type: toxicity, organism-based; details: in vivo; method in brief: as §3
# [17] = test system: Mus musculus; test: Anticonvulsant activity was assessed by performing maximal electroshock test (MES) 1 hr after dosing, in mouse.; assay type: functional; method in brief: as §1
# [18] = test system: Mus musculus; test: Inhibition of hind limb tonus was tested by maximal metrazole seizure (MMS) test in mouse after 1 hr of peroral administration; assay type: functional; details: Hindlimb, po; method in brief: as §2
# [19] = Effect of compound on mouse motor performance was studied by performing a rotarod test in mouse dosing intraperitoneally at time of peak effect.; assay type: ADME, organism-based; details: in vivo, ip; method in brief: as §3
# [20] = Effect of compound on mouse motor performance was tested by rotarod test after 1 hr of peroral administration; assay type: ADME, organism-based; details: in vivo, po; method in brief: as §3
# [21] = test system: Rattus norvegicus; test: Inhibition of hind limb tonus was tested by maximal electroshock test (MES) in rat after 1 hr of peroral administration; assay type: functional; details: Hindlimb, po
# [22] = test system: Rattus norvegicus; test: Inhibition of hind limb tonus was tested by maximal metrazole seizure test after 1 hr of peroral administration of compound; assay type: functional; details: Hindlimb, po
# [23] = test system: Rattus norvegicus; test: Inhibition of hind limb tonus was tested by maximal metrazole seizure test after 4 hr of peroral administration; assay type: functional; details: Hindlimb, po
# [24] = species on record: Rattus norvegicus; test: Plasma concentration in rat rotarod test.; assay type: functional, organism-based
# Method in brief: (§4)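 Groups of six rats received compound suspended in 2% Tween 80/water (0.5 mL/100 g) ip or po. Blood was drawn by cardiac puncture into heparin at various times. Plasma was extracted and assayed by HPLC-UV on an ODS column with 1% acetic acid/methanol/0.1% aqueous ammonium acetate (45:55).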
# [25] = species on record: Rattus norvegicus; test: Plasma concentration was determined in rat maximal electroshock test; assay type: functional, organism-based; method in brief: as §4
compound,measurement,setting,value
CCCCCCOc1ccccc1-c1nnc(NN)s1.Cl,ED50,[1],20 mg/kg
same,ED50,[2],33 mg/kg
same,TD50 at 1 h,[3],> 150 mg/kg
same,Decrease in blood pressure,[4],10%
COCN(N)c1nnc(-c2ccccc2Cl)s1,ED50,[1],50 mg/kg
same,ED50,[2],60 mg/kg
same,TD50 at 1 h,[5],80 mg/kg
O=C1NC(=O)C(c2ccccc2)(c2ccccc2)N1 [PHENYTOIN],ED50,[6],8 mg/kg
same,ED50,[7],12 mg/kg
same,ED50,[8],8 mg/kg
same,ED50,[9],14 mg/kg
same,ED50,[10],26 mg/kg
same,ED50,[11],12 mg/kg
same,ED50,[12],20 mg/kg
same,ED50,[13],14 mg/kg
same,PI,[14],5.17
same,ED50,[15],8 mg/kg
CN(C)N(C)c1nnc(-c2ccccc2-c2ccccc2)s1.Cl,ED50,[2],73 mg/kg
same,TD50 at 1 h,[16],> 800 mg/kg
same,ED50,[17],63 mg/kg
CN(N)c1nnc(-c2ccccc2-c2ccccc2)s1,ED50,[6],17 mg/kg
same,ED50,[18],27 mg/kg
same,TD50,[19],93 mg/kg
same,TD50 at 1 h,[20],> 1000 mg/kg
same,ED50,[21],16 mg/kg
same,ED50,[10],11 mg/kg
same,ED50,[22],13 mg/kg
same,ED50,[23],13 mg/kg
same,Concentration,[24],57 µg/mL
same,Concentration,[25],11.1 µg/mL
same,ED50,[13],6 mg/kg
same,PI,[14],5.14
same,ED50,[15],18 mg/kg
